ChEMBL document CHEMBL1124343 (J Med Chem, 1989)

Experiments:
[1] = target: T1, Adrenergic receptor alpha-1 (Rattus norvegicus, UniProt P15823+P23944+P43140); experiment: Binding affinity at Alpha-1 adrenergic receptor sites on rat cerebral cortical membranes by [3H]prazosin displacement.
T1 sequence (P15823 whole entry): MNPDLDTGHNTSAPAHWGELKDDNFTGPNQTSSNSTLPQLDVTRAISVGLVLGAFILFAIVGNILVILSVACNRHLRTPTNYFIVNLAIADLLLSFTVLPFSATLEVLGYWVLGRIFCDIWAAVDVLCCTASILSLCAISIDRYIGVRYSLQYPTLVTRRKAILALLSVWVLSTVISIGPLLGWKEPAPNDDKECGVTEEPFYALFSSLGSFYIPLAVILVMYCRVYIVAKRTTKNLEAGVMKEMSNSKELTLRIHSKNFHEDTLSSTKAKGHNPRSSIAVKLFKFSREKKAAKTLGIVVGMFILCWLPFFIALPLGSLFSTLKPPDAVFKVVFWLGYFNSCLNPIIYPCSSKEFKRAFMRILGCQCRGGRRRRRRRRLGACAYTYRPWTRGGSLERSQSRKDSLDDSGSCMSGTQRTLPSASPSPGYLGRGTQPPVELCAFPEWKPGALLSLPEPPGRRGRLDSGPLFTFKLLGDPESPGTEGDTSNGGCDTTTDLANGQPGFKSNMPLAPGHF
T1 sequence (P23944 whole entry): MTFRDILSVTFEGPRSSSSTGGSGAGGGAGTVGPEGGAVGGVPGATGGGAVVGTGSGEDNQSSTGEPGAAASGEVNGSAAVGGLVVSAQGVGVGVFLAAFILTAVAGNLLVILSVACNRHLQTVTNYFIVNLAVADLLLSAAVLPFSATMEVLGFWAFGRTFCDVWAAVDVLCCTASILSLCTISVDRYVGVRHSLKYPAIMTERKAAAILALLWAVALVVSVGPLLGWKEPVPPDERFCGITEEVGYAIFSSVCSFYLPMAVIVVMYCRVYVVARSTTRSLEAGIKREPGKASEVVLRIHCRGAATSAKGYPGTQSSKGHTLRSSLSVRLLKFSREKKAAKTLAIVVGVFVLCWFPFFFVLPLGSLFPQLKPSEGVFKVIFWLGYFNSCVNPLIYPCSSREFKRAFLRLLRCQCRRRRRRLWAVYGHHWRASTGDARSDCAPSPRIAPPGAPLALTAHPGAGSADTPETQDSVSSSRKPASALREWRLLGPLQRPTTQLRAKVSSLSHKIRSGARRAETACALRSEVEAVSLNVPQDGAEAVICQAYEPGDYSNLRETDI
T1 sequence (P43140 whole entry): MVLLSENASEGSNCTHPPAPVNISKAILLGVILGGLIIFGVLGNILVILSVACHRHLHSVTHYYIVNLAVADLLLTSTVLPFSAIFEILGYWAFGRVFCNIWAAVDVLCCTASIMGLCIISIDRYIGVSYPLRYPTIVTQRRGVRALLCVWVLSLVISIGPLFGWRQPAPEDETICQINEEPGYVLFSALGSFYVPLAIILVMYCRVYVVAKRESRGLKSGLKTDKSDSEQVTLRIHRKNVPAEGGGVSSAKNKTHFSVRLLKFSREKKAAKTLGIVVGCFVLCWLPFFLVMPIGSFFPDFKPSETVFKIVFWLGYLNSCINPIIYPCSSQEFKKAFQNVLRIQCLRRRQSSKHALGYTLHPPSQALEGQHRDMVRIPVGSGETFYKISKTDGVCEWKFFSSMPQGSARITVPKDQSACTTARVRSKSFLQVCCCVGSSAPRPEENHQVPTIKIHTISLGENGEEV
In short: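 Rat cortex membranes were washed and resuspended in 50 mM Tris pH 7.4 with 10 mM MgCl2, about 200–300 μg protein per tube. […] Nonspecific binding used 10 μM phentolamine. Tubes were run in duplicate, IC50 came from displacement curves, and there were 3–5 experiments or duplicate experiments.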

[2] = target: T1, Adrenergic receptor alpha-1; experiment: Displacement of [3H]prazosin binding to Alpha-1 adrenergic receptor sites on rat cerebral cortical membranes at 100 nM concentration; type: cell membranes, Membrane
[3] = target: T1, Adrenergic receptor alpha-1; experiment: Compound is evaluated for its ability to compete with [3H]prazosin for binding to Alpha-1 adrenergic receptor sites on rat cerebral cortical membranes at 10 nM concentration
[4] = target: T1, Adrenergic receptor alpha-1; experiment: Compound is evaluated for its ability to compete with [3H]prazosin for binding to Alpha-1 adrenergic receptor sites on rat cerebral cortical membranes at 100 nM concentration
[5] = target: T1, Adrenergic receptor alpha-1; experiment: Compound is evaluated for its ability to compete with [3H]prazosin for binding to Alpha-1 adrenergic receptor sites on rat cerebral cortical membranes at 1000 nM concentration
[6] = target: Adrenergic receptor alpha-1 (Rattus norvegicus) (UniProt P15823+P23944+P43140); experiment: Irreversible action of compound towards Alpha-1 adrenergic receptor on rat cerebral cortical membranes was determined at 1000 nM concentration; type: cell membranes; details: Membrane
In short: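 Cortical membranes in Tris/MgCl2 buffer were preincubated 1 h at 30 °C with compound or buffer alone. Isothiocyanates were run in 50 mM phosphate with 1 mM EDTA, pH 7. Membranes were diluted, kept 10 min on ice and washed by four centrifugations. […] Bmax came from Scatchard plots, at least 3 experiments.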

| Structure (SMILES) | -Log IC50 [1] | -Log IC50 [2] | other results |
| --- | --- | --- | --- |
| COc1cc2nc(N3CCN(/C(S)=N/c4ccc(NC(=S)N5CC5)cc4)CC3)nc(N)c2cc1OC | 7.01 | – | – |
| COc1ccc(/C=C/C(=O)N2CCN(c3nc(N)c4cc(OC)c(OC)cc4n3)CC2)cc1 | – | 8.47 | – |
| COc1cc2nc(N3CCN(C(=O)C4CC5C=CC4C5)CC3)nc(N)c2cc1OC (stereo unspecified) | – | – | -Log IC50 [3]: 8.8 |
| COc1cc2nc(N3CCN(S(=O)(=O)c4cccs4)CC3)nc(N)c2cc1OC | 7.47 | – | – |
| COc1cc2nc(N3CCN(C(=O)/C=C/c4ccc(NC(=O)CBr)cc4)CC3)nc(N)c2cc1OC | – | 7.17 | – |
| COc1cc2nc(N3CCN(C(=O)/C(F)=C/c4ccccc4)CC3)nc(N)c2cc1OC | – | 7.4 | – |
| COc1cc2nc(N3CCN(C(=O)Nc4ccccc4)CC3)nc(N)c2cc1OC | 7.56 | – | – |
| COc1cc2nc(N3CCN(C(=O)/C=C/c4ccccc4)CC3)nc(N)c2cc1OC | – | 9.16 | – |
| COC(=O)/C=C/C(=O)Nc1ccc(/C=C/C(=O)N2CCN(c3nc(N)c4cc(OC)c(OC)cc4n3)CC2)cc1 | – | 7.53 | – |
| COc1cc2nc(N3CCN(C(=O)/C=C/c4ccc(F)cc4)CC3)nc(N)c2cc1OC | – | 7.64 | – |
| COc1cc2nc(N3CCN(C(=O)c4ccc(N=C=S)c(I)c4)CC3)nc(N)c2cc1OC | 7.29 | – | – |
| COc1cc2nc(N3CCN(C(=O)c4ccc5ccccc5c4)CC3)nc(N)c2cc1OC | 7.31 | – | – |
| COC(=O)/C=C/C(=O)Nc1ccc(CCCCC(=O)N2CCN(c3nc(N)c4cc(OC)c(OC)cc4n3)CC2)cc1 | – | 8.35 | – |
| COc1cc2nc(N3CCN(S(=O)(=O)c4ccc(C)cc4)CC3)nc(N)c2cc1OC | 7.94 | – | – |
| COc1cc2nc(N3CCN(C(=O)C4OC4c4ccccc4)CC3)nc(N)c2cc1OC (stereo unspecified) | – | – | -Log IC50 [4]: 7.88 |
| COc1cc2nc(N3CCN(C(=O)/C=C/c4cccc(F)c4)CC3)nc(N)c2cc1OC | 7.68 | – | – |
| COc1cc2nc(N3CCN(C(=O)CCc4ccccc4)CC3)nc(N)c2cc1OC | 8.47 | – | – |
| COc1cc2nc(N3CCN(C(=O)c4cccc(CCl)c4)CC3)nc(N)c2cc1OC | 7.93 | – | – |
| COc1cc2nc(N3CCN(/C(S)=N/C4CCCCC4)CC3)nc(N)c2cc1OC | 8.27 | – | – |
| COc1cc2nc(N3CCN(/C(S)=N/c4ccccc4)CC3)nc(N)c2cc1OC | 11.16 | – | – |
| COc1cc2nc(N3CCN(/C(S)=N/c4ccc(N=[N+]=[N-])cc4)CC3)nc(N)c2cc1OC | 7.7 | – | – |
| COc1cc2nc(N3CCN(C(=O)/C=C/c4ccc(Br)cc4)CC3)nc(N)c2cc1OC | 7.1 | – | – |
| C/C=C/C=C/C(=O)N1CCN(c2nc(N)c3cc(OC)c(OC)cc3n2)CC1 | – | 8.36 | – |
| COc1cc2nc(N3CCN(C(=O)/C=C/C(=O)c4ccccc4)CC3)nc(N)c2cc1OC | 7.06 | – | – |
| COc1cc2nc(N3CCN(C(=O)C4=CC5C=CC4CC5)CC3)nc(N)c2cc1OC (stereo unspecified) | – | – | -Log IC50 [3]: 8.12 |
| COC(=O)/C=C/C=C/C(=O)N1CCN(c2nc(N)c3cc(OC)c(OC)cc3n2)CC1 | – | – | -Log IC50 [5]: 7.41; Decrease in Bmax [6]: 0% |
| COc1cc2nc(N3CCN(C(=O)COc4ccccc4)CC3)nc(N)c2cc1OC | 7.9 | – | – |
| COc1cc2nc(N3CCN(C(=O)C4CC4c4ccccc4)CC3)nc(N)c2cc1OC (stereo unspecified) | 9.29 | – | – |
| COc1cc2nc(N3CCN(C(=O)/C=C/c4ccc(Cl)cc4)CC3)nc(N)c2cc1OC | 7.9 | – | – |
| COc1cc2nc(N3CCN(C(=O)/C=C/c4ccc(N=C=S)cc4)CC3)nc(N)c2cc1OC | – | 6.99 | – |
